Experimental data published in ChEMBL document CHEMBL4184148 (Bioorg Med Chem Lett, 2017).

Columns and labels:
[1] = molecular target: Myosin light chain kinase (Homo sapiens) (UniProt Q32MK0); assay: Binding affinity to wild-type human partial length MLCK (D488 to K800 residues) expressed in Escherichia coli BL21 at 1 uM by Kinomescan method relative to control
[2] = molecular target: Activin receptor type-1B (Homo sapiens) (UniProt P36896); assay: Binding affinity to wild-type human ACVR1B (S187 to I505 residues) expressed in Escherichia coli BL21 at 1 uM by Kinomescan method relative to control
[3] = molecular target: cGMP-dependent protein kinase 1 (Homo sapiens) (UniProt Q13976); assay: Binding affinity to wild-type human partial length PRKG1 (L339 to F686 residues) expressed in Escherichia coli BL21 at 1 uM by Kinomescan method relative to control
[4] = molecular target: Serine/threonine-protein kinase BRSK2 (Homo sapiens) (UniProt Q8IWQ3); assay: Binding affinity to wild-type human full length BRSK2 (M1 to L674 residues) expressed in Escherichia coli BL21 at 1 uM by Kinomescan method relative to control
[5] = tested on: Receptor-type tyrosine-protein kinase FLT3 (Homo sapiens), P36888 [UNDEFINED MUTATION]; assay: Binding affinity to human partial length FLT3 ITD mutant expressed in Escherichia coli BL21 at 1 uM by Kinomescan method relative to control
[6] = molecular target: Serine/threonine-protein kinase TNNI3K (Homo sapiens) (UniProt Q59H18); assay: Binding affinity to wild-type human full length TNNI3K (M1 to S835 residues) expressed in Escherichia coli BL21 at 1 uM by Kinomescan method relative to control
In short: (§1)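 Kinome-wide competition binding panel run by an outside provider, with each compound tested at a single concentration. Activity is read against the kinase panel.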

[7] = molecular target: Activated CDC42 kinase 1 (Homo sapiens) (UniProt Q07912); assay: Binding affinity to wild-type human partial length TNK2 (S159 to D474 residues) expressed in Escherichia coli BL21 at 1 uM by Kinomescan method relative to control
[8] = molecular target: Serine/threonine-protein kinase Chk1 (Homo sapiens) (UniProt O14757); assay: Binding affinity to wild-type human partial length CHEK1 (M1 to G289 residues) expressed in Escherichia coli BL21 at 1 uM by Kinomescan method relative to control
[9] = molecular target: Protein kinase C theta type (Homo sapiens) (UniProt Q04759); assay: Binding affinity to wild-type human partial length PRKCQ (L350 to S706 residues) expressed in Escherichia coli BL21 at 1 uM by Kinomescan method relative to control
[10] = molecular target: Cyclin-dependent kinase 8 (Homo sapiens) (UniProt P49336); assay: Binding affinity to wild-type human partial length CDK8 (M1 to T360 residues) expressed in Escherichia coli BL21 at 1 uM by Kinomescan method relative to control
[11] = molecular target: Activin receptor type-1 (Homo sapiens) (UniProt Q04771); assay: Binding affinity to wild-type human ACVR1 (C188 to C509 residues) expressed in Escherichia coli BL21 at 1 uM by Kinomescan method relative to control
[12] = molecular target: Phosphorylase b kinase gamma catalytic chain, skeletal muscle/heart isoform (Homo sapiens) (UniProt Q16816); assay: Binding affinity to wild-type human full length PHKG1 (M1 to Y387 residues) expressed in Escherichia coli BL21 at 1 uM by Kinomescan method relative to control; in short: as §1
[13] = molecular target: Wee1-like protein kinase (Homo sapiens) (UniProt P30291); assay: Binding affinity to wild-type human partial length WEE1 (M291 to K575 residues) expressed in Escherichia coli BL21 at 1 uM by Kinomescan method relative to control
[14] = tested on: Phosphatidylinositol 4,5-bisphosphate 3-kinase catalytic subunit alpha isoform (Homo sapiens), P42336 [C420R]; assay: Binding affinity to human partial length PIK3CA C420R mutant (R108 to N1068 residues) expressed in HEK293 cells at 1 uM by Kinomescan method relative to control; format: cell-based
[15] = molecular target: STE20/SPS1-related proline-alanine-rich protein kinase (Homo sapiens) (UniProt Q9UEW8); assay: Binding affinity to wild-type human partial length STK39 (P43 to I357 residues) expressed in HEK293 cells at 1 uM by Kinomescan method relative to control; format: cell-based
[16] = molecular target: Cyclin-dependent kinase 7 (Homo sapiens) (UniProt P50613); assay: Binding affinity to wild-type human full length CDK7 (M1 to L344 residues) expressed in HEK293 cells at 1 uM by Kinomescan method relative to control; format: cell-based
In short: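 Run as one kinome-wide competition binding panel with each compound at a single fixed concentration. Results were plotted as a kinome-wide selectivity map.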

[17] = molecular target: Serine/threonine-protein kinase 32A (Homo sapiens) (UniProt Q8WU08); assay: Binding affinity to wild-type human full length YANK1 (M1 to L396 residues) expressed in HEK293 cells at 1 uM by Kinomescan method relative to control; format: cell-based; in short: as §1
[18] = molecular target: Serine/threonine-protein kinase D3 (Homo sapiens) (UniProt O94806); assay: Binding affinity to wild-type human partial length PRKD3 (S543 to E863 residues) expressed in Escherichia coli BL21 at 1 uM by Kinomescan method relative to control
[19] = molecular target: Aurora kinase C (Homo sapiens) (UniProt Q9UQB9); assay: Binding affinity to wild-type human full length AURKC (M1 to S275 residues) expressed in Escherichia coli BL21 at 1 uM by Kinomescan method relative to control
[20] = molecular target: Cyclin-dependent kinase 17 (Homo sapiens) (UniProt Q00537); assay: Binding affinity to wild-type human full length PCTK2 (M1 to F523 residues) expressed in Escherichia coli BL21 at 1 uM by Kinomescan method relative to control; in short: as §1
[21] = molecular target: Serine/threonine-protein kinase 16 (Homo sapiens) (UniProt O75716); assay: Binding affinity to wild-type human partial length STK16 (G11 to I305 residues) expressed in Escherichia coli BL21 at 1 uM by Kinomescan method relative to control
[22] = molecular target: Mitotic checkpoint serine/threonine-protein kinase BUB1 (Homo sapiens) (UniProt O43683); assay: Binding affinity to wild-type human partial length BUB1 (Q724 to K1085 residues) expressed in HEK293 cells at 1 uM by Kinomescan method relative to control; format: cell-based
[23] = molecular target: SRSF protein kinase 3 (Homo sapiens) (UniProt Q9UPE1); assay: Binding affinity to wild-type human partial length SRPK3 (P41 to P567 residues) expressed in Escherichia coli BL21 at 1 uM by Kinomescan method relative to control
[24] = molecular target: Serine/threonine-protein kinase Nek1 (Homo sapiens) (UniProt Q96PY6); assay: Binding affinity to wild-type human partial length NEK1 (M1 to K278 residues) expressed in Escherichia coli BL21 at 1 uM by Kinomescan method relative to control
[25] = molecular target: Homeodomain-interacting protein kinase 2 (Homo sapiens) (UniProt Q9H2X6); assay: Binding affinity to wild-type human partial length HIPK2 (M153 to S564 residues) expressed in HEK293 cells at 1 uM by Kinomescan method relative to control; format: cell-based

cGMP-dependent protein kinase 1 (Homo sapiens), sequence (Q13976 whole entry, the tested form may be a part): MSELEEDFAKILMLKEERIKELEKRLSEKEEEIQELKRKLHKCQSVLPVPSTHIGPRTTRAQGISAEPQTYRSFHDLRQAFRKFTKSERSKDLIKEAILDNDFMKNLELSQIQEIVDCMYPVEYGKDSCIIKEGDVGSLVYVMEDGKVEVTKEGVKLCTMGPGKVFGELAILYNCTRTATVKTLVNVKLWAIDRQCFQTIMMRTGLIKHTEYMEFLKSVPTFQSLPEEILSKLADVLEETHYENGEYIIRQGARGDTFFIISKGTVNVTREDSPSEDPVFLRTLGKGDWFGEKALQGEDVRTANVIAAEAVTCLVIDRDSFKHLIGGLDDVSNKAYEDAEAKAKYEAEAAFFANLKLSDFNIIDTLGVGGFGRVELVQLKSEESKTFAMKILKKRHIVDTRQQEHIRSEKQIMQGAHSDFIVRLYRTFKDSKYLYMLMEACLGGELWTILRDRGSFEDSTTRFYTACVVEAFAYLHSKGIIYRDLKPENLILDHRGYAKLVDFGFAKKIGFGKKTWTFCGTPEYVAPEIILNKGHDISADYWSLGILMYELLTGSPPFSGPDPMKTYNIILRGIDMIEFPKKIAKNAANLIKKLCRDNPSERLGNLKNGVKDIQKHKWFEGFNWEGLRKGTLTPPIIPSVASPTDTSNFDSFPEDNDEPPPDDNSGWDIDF
Serine/threonine-protein kinase 32A (Homo sapiens), sequence (Q8WU08 whole entry, the tested form may be a part): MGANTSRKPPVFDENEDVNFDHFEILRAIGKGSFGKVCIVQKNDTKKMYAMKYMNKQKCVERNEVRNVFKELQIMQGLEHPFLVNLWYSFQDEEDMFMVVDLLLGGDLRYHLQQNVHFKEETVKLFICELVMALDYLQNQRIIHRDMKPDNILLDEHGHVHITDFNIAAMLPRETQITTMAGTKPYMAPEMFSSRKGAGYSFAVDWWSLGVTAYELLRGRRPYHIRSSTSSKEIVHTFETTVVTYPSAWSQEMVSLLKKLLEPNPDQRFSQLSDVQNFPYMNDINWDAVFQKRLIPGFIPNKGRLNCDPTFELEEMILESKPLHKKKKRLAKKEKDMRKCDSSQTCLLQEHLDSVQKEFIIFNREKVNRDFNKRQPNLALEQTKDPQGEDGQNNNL
Wee1-like protein kinase (Homo sapiens), sequence (P30291 whole entry, looked up, the tested form may be a part, canonical isoform): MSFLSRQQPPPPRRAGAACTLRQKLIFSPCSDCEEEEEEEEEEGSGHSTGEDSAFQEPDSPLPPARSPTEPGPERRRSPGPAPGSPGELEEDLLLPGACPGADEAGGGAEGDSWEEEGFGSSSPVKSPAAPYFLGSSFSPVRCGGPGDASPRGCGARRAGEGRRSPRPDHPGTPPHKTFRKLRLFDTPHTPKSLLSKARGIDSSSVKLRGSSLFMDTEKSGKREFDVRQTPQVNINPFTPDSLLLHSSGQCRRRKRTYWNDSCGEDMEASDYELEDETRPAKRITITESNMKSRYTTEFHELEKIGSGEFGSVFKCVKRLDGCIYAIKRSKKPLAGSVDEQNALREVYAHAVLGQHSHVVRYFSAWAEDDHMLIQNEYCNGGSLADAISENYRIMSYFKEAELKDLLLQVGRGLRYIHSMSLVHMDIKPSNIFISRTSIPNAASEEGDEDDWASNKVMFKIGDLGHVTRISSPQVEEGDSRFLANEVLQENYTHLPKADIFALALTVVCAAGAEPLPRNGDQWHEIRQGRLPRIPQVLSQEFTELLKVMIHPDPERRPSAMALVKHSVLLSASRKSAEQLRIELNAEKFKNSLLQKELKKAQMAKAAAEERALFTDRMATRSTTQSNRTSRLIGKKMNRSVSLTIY
Myosin light chain kinase (Homo sapiens), sequence (Q32MK0 whole entry, the tested form may be a part): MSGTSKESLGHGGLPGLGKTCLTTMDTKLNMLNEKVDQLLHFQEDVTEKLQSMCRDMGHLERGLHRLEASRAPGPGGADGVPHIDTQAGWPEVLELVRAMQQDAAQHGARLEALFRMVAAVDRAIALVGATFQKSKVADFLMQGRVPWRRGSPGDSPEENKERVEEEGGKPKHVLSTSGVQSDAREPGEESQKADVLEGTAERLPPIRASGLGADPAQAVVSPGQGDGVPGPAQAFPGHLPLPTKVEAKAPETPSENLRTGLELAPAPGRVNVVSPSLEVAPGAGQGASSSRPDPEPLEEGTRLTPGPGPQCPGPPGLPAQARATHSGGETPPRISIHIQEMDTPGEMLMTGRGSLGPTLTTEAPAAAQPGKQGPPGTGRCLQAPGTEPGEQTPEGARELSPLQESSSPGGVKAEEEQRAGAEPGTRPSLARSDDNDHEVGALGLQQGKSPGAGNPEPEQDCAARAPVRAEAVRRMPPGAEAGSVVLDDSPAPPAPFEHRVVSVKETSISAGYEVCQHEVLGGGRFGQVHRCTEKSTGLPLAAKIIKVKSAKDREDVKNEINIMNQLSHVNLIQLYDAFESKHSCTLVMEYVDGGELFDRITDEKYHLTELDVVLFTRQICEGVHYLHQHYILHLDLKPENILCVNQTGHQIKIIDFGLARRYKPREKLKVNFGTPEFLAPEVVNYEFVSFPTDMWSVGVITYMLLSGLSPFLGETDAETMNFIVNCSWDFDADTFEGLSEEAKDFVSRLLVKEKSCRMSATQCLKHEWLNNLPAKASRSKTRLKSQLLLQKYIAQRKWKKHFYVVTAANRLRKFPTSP
Serine/threonine-protein kinase D3 (Homo sapiens), sequence (O94806 whole entry, the tested form may be a part): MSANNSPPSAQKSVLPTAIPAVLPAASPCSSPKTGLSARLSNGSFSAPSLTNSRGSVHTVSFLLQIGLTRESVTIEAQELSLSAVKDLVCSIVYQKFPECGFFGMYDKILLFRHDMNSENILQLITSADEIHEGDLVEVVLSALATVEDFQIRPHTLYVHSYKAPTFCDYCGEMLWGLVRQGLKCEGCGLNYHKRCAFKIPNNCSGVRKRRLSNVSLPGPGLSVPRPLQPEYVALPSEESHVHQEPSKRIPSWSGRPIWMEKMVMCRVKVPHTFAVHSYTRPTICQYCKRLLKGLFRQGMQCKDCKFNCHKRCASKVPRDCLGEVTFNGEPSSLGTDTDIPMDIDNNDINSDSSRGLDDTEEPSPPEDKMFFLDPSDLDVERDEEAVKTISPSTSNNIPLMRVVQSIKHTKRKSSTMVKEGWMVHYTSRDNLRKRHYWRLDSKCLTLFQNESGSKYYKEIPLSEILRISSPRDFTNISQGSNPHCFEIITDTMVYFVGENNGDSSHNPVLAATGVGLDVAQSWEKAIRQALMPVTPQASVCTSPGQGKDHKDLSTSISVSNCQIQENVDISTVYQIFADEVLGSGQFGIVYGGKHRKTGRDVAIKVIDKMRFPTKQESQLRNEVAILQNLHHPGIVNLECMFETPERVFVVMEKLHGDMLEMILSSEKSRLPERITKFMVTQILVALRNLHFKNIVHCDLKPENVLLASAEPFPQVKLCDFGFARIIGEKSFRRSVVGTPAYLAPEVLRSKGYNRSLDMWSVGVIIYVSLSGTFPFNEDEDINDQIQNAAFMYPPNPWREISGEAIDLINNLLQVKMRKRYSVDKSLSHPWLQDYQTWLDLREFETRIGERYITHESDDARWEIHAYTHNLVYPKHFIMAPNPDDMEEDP
Aurora kinase C (Homo sapiens), sequence (Q9UQB9 whole entry, the tested form may be a part): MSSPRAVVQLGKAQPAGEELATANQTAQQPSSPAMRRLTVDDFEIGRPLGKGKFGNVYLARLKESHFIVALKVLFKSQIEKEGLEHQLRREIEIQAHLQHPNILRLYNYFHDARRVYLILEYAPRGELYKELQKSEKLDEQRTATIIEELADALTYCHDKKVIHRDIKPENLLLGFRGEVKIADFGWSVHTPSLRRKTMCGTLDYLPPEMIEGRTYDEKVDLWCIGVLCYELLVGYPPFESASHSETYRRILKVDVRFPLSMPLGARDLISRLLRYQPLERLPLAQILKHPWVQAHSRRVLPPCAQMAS
Cyclin-dependent kinase 17 (Homo sapiens), sequence (Q00537 whole entry, looked up, the tested form may be a part): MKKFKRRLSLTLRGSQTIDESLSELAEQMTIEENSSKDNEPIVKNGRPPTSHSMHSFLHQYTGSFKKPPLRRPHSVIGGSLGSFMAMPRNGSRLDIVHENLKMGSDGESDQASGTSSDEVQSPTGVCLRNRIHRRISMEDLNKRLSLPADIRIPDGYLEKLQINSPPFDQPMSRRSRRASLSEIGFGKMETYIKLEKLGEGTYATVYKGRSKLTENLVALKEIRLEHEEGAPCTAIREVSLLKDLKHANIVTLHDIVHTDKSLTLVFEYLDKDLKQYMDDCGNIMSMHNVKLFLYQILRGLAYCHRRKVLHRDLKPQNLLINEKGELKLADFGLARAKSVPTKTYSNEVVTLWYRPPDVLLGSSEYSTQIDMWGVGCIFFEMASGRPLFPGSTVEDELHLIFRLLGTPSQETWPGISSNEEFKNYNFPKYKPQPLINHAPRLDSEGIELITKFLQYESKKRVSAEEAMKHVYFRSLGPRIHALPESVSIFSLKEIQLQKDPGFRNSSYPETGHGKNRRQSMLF
Serine/threonine-protein kinase BRSK2 (Homo sapiens), sequence (Q8IWQ3 whole entry, the tested form may be a part): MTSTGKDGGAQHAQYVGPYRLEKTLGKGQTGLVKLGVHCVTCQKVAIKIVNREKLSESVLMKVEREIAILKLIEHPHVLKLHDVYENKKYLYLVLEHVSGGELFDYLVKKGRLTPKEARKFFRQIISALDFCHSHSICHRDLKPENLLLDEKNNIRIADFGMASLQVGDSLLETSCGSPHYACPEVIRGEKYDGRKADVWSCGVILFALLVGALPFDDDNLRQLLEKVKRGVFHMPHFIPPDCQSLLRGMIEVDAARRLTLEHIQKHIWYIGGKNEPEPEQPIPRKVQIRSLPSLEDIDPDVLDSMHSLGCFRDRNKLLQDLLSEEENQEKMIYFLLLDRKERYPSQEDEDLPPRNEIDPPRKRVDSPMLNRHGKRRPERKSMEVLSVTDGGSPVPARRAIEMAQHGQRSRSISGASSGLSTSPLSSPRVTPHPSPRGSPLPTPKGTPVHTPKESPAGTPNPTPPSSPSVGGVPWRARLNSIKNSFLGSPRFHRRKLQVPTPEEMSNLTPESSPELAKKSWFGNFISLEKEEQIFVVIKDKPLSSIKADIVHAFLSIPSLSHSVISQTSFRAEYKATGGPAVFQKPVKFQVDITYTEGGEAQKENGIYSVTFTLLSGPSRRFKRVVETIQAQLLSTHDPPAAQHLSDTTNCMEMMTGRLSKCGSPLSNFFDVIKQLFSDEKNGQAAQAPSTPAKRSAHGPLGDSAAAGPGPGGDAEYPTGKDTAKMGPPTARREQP

Row | Structure (SMILES) | Activity [1] | Activity [2] | Activity [3] | Activity [4] | Activity [5] | Activity [6] | Activity [7] | Activity [8] | Activity [9] | Activity [10] | Activity [11] | Activity [12] | Activity [13] | Activity [14] | Activity [15] | Activity [16] | Activity [17] | Activity [18] | Activity [19] | Activity [20] | also measured
1 | CCC(=O)Nc1ccc(C(=O)Nc2ccc(Nc3ncc4c(n3)N(C)c3ccc(C)cc3C(=O)N4C)cc2)cc1 | 99% | 100% | 100% | 88% | 94% | 100% | 86% | 87% | 99% | 100% | 80% | 88% | 100% | 89% | 73% | 66% | 82% | 81% | 1.3% | 100% | Activity [21]: 77%; Activity [22]: 98%; Activity [23]: 100%; Activity [24]: 100%; Activity [25]: 100%
2 | C=CC(=O)Nc1ccc(C(=O)Nc2ccc(Nc3ncc4c(n3)N(C)c3ccc(C)cc3C(=O)N4C)cc2)cc1 | 90% | 85% | 100% | 98% | 83% | 77% | 96% | 100% | 96% | 78% | 93% | 99% | 100% | 58% | 88% | 80% | 100% | 90% | 49% | 99% | Activity [21]: 77%; Activity [22]: 95%; Activity [23]: 100%; Activity [24]: 94%; Activity [25]: 94%
